The term EC50 denotes the concentration at which the effect is half-maximal. Broadly, the CC50 is the concentration at which the toxic effect on the cells reaches its halfway point.

Like-named read-outs stand apart in the source and are kept apart here.

Common to all, as to type: cell-based
The subject of one data set is HIV-1 (IIIB strain). The data set is described as follows: MT-4 antiviral cytoprotection assay, five-day multi-cycle, wild type HIV-1. The settings on record: for anti-HIV activity in words / SI (selectivity index): wild type; for anti-HIV activity in words: MT-4 cells; for SI (selectivity index): CC50/EC50 ratio, MT-4. In short, it runs like this: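 MT-4 cells were pre-infected with a fresh 1:250 dilution of concentrated HIV-1 IIIB stock, or mock-infected for cytotoxicity. Test compound was serially diluted 1:3 in DMSO, then 200-fold into RPMI with 10% FBS and 1% P/S. Controls were no-drug and 5 µM AZT. After 5 days at 37°C, viability was read by CellTiter-Glo luminescence. EC50/CC50 were taken as 50% signal decrease from sigmoidal fits; SI = CC50/EC50.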

The next data set has as its system MT-4 cells. Put plainly: MT-4 cytotoxicity assay. The settings on record: MT-4 cell line, n = 3.
Another data set in a line: MT-4 cytotoxicity assay. The settings on record: human, MT-4 cells (mock-infected), CC50, MT-4 cell line, n = 3.
For data set [1], the system named is HIV-1 encoding RT mutation Y181C. The data set is described as follows: MT-4 antiviral assay against HIV-1 encoding RT mutation Y181C. The settings on record: Human immunodeficiency virus 1, MT4, read-out: EC50 Y181C.
Data set [2] deals with HIV-1 encoding RT mutation K103N. The data set is described as follows: MT-4 antiviral assay against HIV-1 encoding RT mutation K103N. The settings on record: Human immunodeficiency virus 1, MT4, read-out: EC50 K103N.
Setting [3] is: Human immunodeficiency virus 1, IIIB, MT4, read-out: EC50 w.t.

On to “4-((4-amino-6–(2,6-difluoro-4-methoxybenzoyl)pyrimidin-2-yl)amino)benzonitrile [Compound 15]”, for which the EC50 in the data set with HIV-1 (IIIB strain) (read-out: EC50 w.t., MT-4 cell line, HIV-1 IIIB wild type, n = 3) was 2.2 µM. In the data set on HIV-1 (IIIB strain), the “anti-HIV activity in words” value is listed as “micromolar range”. The same molecule displayed a half-maximal cytotoxic concentration (CC50) in the data set on MT-4 cells of 7.7 µM.
In the case of `COc1cc(F)c(C(=O)c2nc(N)cc(Nc3ccc(C#N)cc3)n2)c(F)c1` [Compound 11, 4-((6-amino-2–(2,6-difluoro-4-methoxybenzoyl)pyrimidin-4-yl)amino)benzonitrile], in the data set on HIV-1 (IIIB strain), the “SI (selectivity index)” value is given as 7.14 and the “anti-HIV activity in words” value is “micromolar range”. In the data set with HIV-1 (IIIB strain) (setting [3]), the EC50 amounted to 0.874 µM. This molecule returned a CC50 at 5 days in the data set “MT-4 cytotoxicity assay” of 6.24 µM.
For `Cc1cc(C(=O)c2c(F)cc(F)cc2F)nc(Nc2ccc(C#N)cc2)n1` [Compound 18, 4-((4-methyl-6–(2,4,6-trifluorobenzoyl)pyrimidin-2-yl)amino)benzonitrile], in the data set with HIV-1 (IIIB strain) (setting [3]), the EC50 came out at 0.16 µM. Further, the midpoint of cytotoxicity in the data set “MT-4 cytotoxicity assay”, the CC50 at 5 days, lay at 57.1 µM.
On to `COc1cc(C(=O)c2c(F)cc(F)cc2F)nc(Nc2ccc(C#N)cc2)n1` [Compound 22, 4-((4-methoxy-6–(2,4,6-trifluorobenzoyl)pyrimidin-2-yl)amino)benzonitrile], for which the “SI (selectivity index)” value in the data set with HIV-1 (IIIB strain) is recorded as 19.4. Also, the EC50 in the data set on HIV-1 (IIIB strain) (setting [3]) stood at 0.473 µM. This molecule also registered a CC50 at 5 days in “MT-4 cytotoxicity assay” of 9.16 µM.
With `N#Cc1ccc(Nc2nc(N)cc(Oc3c(F)cc(F)cc3F)n2)cc1` [Compound 36, 4-((4-amino-6–(2,4,6-trifluorophenoxy)pyrimidin-2-yl)amino)benzonitrile], the EC50 came out at 6.66 µM in data set [1], 0.067 µM in data set [2] and 0.067 µM in the data set with HIV-1 (IIIB strain) (setting [3]). Besides, the “SI (selectivity index)” value in the data set with HIV-1 (IIIB strain) was 293. This molecule gave a CC50 at 5 days in the data set “MT-4 cytotoxicity assay” of 19.6 µM.
Regarding `Cc1cc(C#N)cc(C)c1Oc1nc(Nc2ccc(C#N)cc2)nc(N)c1Br` [ETR, etravirine, reference compound], the EC50 in data set [1] turned out to be 0.012 µM; in data set [2], 0.002 µM; in the data set with HIV-1 (IIIB strain) (setting [3]) it was 0.002 µM. Moreover, the “SI (selectivity index)” value in the data set on HIV-1 (IIIB strain) amounted to 2940. In “MT-4 cytotoxicity assay”, this molecule showed a CC50 at 5 days of 5.88 µM.
As for `N#Cc1ccc(Nc2nc(Cl)cc(Nc3c(F)cc(F)cc3F)n2)cc1` [Compound 30, 4-((4-chloro-6-((2,4,6-trifluorophenyl)amino)pyrimidin-2-yl)amino)benzonitrile], the EC50 came to 2 µM in data set [1], 1.02 µM in data set [2] and 0.027 µM with HIV-1 (IIIB strain) (setting [3]). Besides, the “SI (selectivity index)” value in the data set on HIV-1 (IIIB strain) worked out at 378. In the data set “MT-4 cytotoxicity assay”, this molecule had a CC50 at 5 days of 10.2 µM.
As to `COc1cc(Nc2c(F)cc(F)cc2F)nc(Nc2ccc(C#N)cc2)n1` [Compound 34, 4-((4-methoxy-6-((2,4,6-trifluorophenyl)amino)pyrimidin-2-yl)amino)benzonitrile], the EC50 in data set [1] was 2.02 µM; in data set [2], 1.21 µM; in the data set with HIV-1 (IIIB strain) (setting [3]), 0.022 µM. For the same molecule, in the data set on HIV-1 (IIIB strain), the “SI (selectivity index)” value was 454. This molecule had a CC50 at 5 days in “MT-4 cytotoxicity assay” of 9.99 µM.
The like results for `N#Cc1ccc(Nc2nc(N)cc(Nc3c(F)cc(F)cc3F)n2)cc1` [Compound 38, 4-((4-amino-6-((2,4,6-trifluorophenyl)amino)pyrimidin-2-yl)amino)benzonitrile] were, in that order, 13.7 µM, 1.65 µM, 0.027 µM, 1289 and 34.8 µM.
`COc1cc(F)c(Nc2cc(Cl)nc(Nc3ccc(C#N)cc3)n2)c(F)c1` [Compound 29, 4-((4-chloro-6-((2,6-difluoro-4-methoxyphenyl)amino)pyrimidin-2-yl)amino)benzonitrile]: the figures for the EC50 (in data set [1]; in data set [2]; with HIV-1 (IIIB strain) (setting [3])) were 0.651 µM, 0.204 µM and 0.006 µM, respectively. Moreover, the “SI (selectivity index)” value in the data set on HIV-1 (IIIB strain) is 2667. In the data set “MT-4 cytotoxicity assay”, this molecule returned a CC50 at 5 days of 16 µM.
On to `COc1cc(F)c(Oc2cc(Cl)nc(Nc3ccc(C#N)cc3)n2)c(F)c1` [Compound 27, 4-((4-chloro-6–(2,6-difluoro-4-methoxyphenoxy)pyrimidin-2-yl)amino)benzonitrile], for which the values for the EC50 (in data set [1]; in data set [2]; in the data set on HIV-1 (IIIB strain) (setting [3])) were 1.64 µM, 0.413 µM and 0.019 µM, respectively. The “SI (selectivity index)” value in the data set with HIV-1 (IIIB strain) is given as 847. This molecule also yielded a CC50 at 5 days in the data set “MT-4 cytotoxicity assay” of 16.1 µM.
The like results for `COc1cc(F)c(Oc2cc(N)nc(Nc3ccc(C#N)cc3)n2)c(F)c1` [Compound 35, 4-((4-amino-6–(2,6-difluoro-4-methoxyphenoxy)pyrimidin-2-yl)amino)benzonitrile] were, in that order, 0.637 µM, 0.036 µM, 0.002 µM, 10,850 and 21.7 µM.
The like results for `COc1cc(F)c(Nc2cc(N)nc(Nc3ccc(C#N)cc3)n2)c(F)c1` [Compound 37, 4-((4-amino-6-((2,6-difluoro-4-methoxyphenyl)amino)pyrimidin-2-yl)amino)benzonitrile] were, in that order, 0.437 µM, 0.062 µM, 0.003 µM, 5733 and 17.2 µM.
With `COc1cc(F)c(Nc2cc(OC)nc(Nc3ccc(C#N)cc3)n2)c(F)c1` [Compound 33, 4-((4-((2,6-difluoro-4-methoxyphenyl)amino)-6-methoxypyrimidin-2-yl)amino)benzonitrile], in the data set with HIV-1 (IIIB strain), the “SI (selectivity index)” value is listed as 5571. The EC50 with HIV-1 (IIIB strain) (setting [3]) stood at 0.007 µM. In the data set “MT-4 cytotoxicity assay”, this molecule displayed a CC50 at 5 days of 39 µM.
`N#Cc1ccc(Nc2nc(N)cc(C(=O)c3c(F)cc(F)cc3F)n2)cc1` [Compound 14, 4-((4-amino-6–(2,4,6-trifluorobenzoyl)pyrimidin-2-yl)amino)benzonitrile]: the EC50 in data set [1] came to 3.9 µM; in data set [2], 1.7 µM; in the data set on HIV-1 (IIIB strain) (setting [3]) it was 0.026 µM. Further, the “SI (selectivity index)” value with HIV-1 (IIIB strain) was determined as 935. In addition, the “anti-HIV activity in words” value in the data set with HIV-1 (IIIB strain) is reported as “low nanomolar activities”. The same molecule displayed a half-maximal cytotoxic concentration (CC50) at 5 days in “MT-4 cytotoxicity assay” of 24.3 µM.
As to `N#Cc1ccc(Nc2cc(C(=O)c3c(F)cc(F)cc3F)nc(N)n2)cc1` [Compound 16, 4-((2-amino-6–(2,4,6-trifluorobenzoyl)pyrimidin-4-yl)amino)benzonitrile], in the data set on HIV-1 (IIIB strain), the “SI (selectivity index)” value was 0.025 and the “anti-HIV activity in words” value is reported as “micromolar range”. For the same molecule, the EC50 in the data set with HIV-1 (IIIB strain) (setting [3]) was found to be 40 µM. This molecule registered a CC50 at 5 days in “MT-4 cytotoxicity assay” of 0.981 µM.
Turning to `COc1cc(F)c(Oc2cc(OC)nc(Nc3ccc(C#N)cc3)n2)c(F)c1` [Compound 31, 4-((4–(2,6-difluoro-4-methoxyphenoxy)-6-methoxypyrimidin-2-yl)amino)benzonitrile], the EC50 in data set [1] is 4.37 µM; in data set [2], 0.444 µM; in the data set with HIV-1 (IIIB strain) (setting [3]), 0.019 µM. The “SI (selectivity index)” value in the data set on HIV-1 (IIIB strain) is 832. Also, the CC50 at 5 days in “MT-4 cytotoxicity assay” amounted to 15.8 µM.
For the molecule `N#Cc1ccc(Nc2nc(Cl)cc(Oc3c(F)cc(F)cc3F)n2)cc1` [Compound 28, 4-((4-chloro-6–(2,4,6-trifluorophenoxy)pyrimidin-2-yl)amino)benzonitrile], the half-maximal effective concentration (EC50) was 2.53 µM in data set [1], 0.657 µM in data set [2] and 0.053 µM with HIV-1 (IIIB strain) (setting [3]). The “SI (selectivity index)” value with HIV-1 (IIIB strain) is recorded as 264. Moreover, the CC50 at 5 days in the data set “MT-4 cytotoxicity assay” was 14 µM.
As to `O=C1Nc2ccc(Cl)cc2[C@@](C#CC2CC2)(C(F)(F)F)O1` [EFV, efavirenz, reference compound], the EC50 was 0.005 µM in data set [1] and 0.101 µM in data set [2]. The molecule also had a CC50 at 5 days in “MT-4 cytotoxicity assay” of 20.6 µM.
As for `N#Cc1ccc(Nc2cc(N)nc(C(=O)c3c(F)cc(F)cc3F)n2)cc1` [Compound 12, 4-((6-amino-2–(2,4,6-trifluorobenzoyl)pyrimidin-4-yl)amino)benzonitrile], in the data set with HIV-1 (IIIB strain), the “SI (selectivity index)” value turned out to be 24.3 and the “anti-HIV activity in words” value is given as “micromolar range”. Also, the EC50 in the data set with HIV-1 (IIIB strain) (setting [3]) came out at 1.73 µM. This molecule returned a CC50 at 5 days in the data set “MT-4 cytotoxicity assay” of 42 µM.
For `COc1cc(Oc2c(F)cc(F)cc2F)nc(Nc2ccc(C#N)cc2)n1` [Compound 32, 4-((4-methoxy-6–(2,4,6-trifluorophenoxy)pyrimidin-2-yl)amino)benzonitrile], the figures for the EC50 (in data set [1]; in data set [2]; in the data set on HIV-1 (IIIB strain) (setting [3])) were 7.7 µM, 0.56 µM and 0.054 µM, respectively. For the same molecule, the “SI (selectivity index)” value with HIV-1 (IIIB strain) turned out to be 926. This molecule yielded a CC50 at 5 days in “MT-4 cytotoxicity assay” of 50 µM.
As to `COc1cc(F)c(C(=O)c2cc(N)nc(Nc3ccc(C#N)cc3)n2)c(F)c1` [Compound 13, 4-((4-amino-6–(2,6-difluoro-4-methoxybenzoyl)pyrimidin-2-yl)amino)benzonitrile], the EC50 in data set [1] turned out to be 0.797 µM; in data set [2], 0.226 µM; with HIV-1 (IIIB strain) (setting [3]), 0.004 µM. The “SI (selectivity index)” value with HIV-1 (IIIB strain) turned out to be 4900. In addition, the “anti-HIV activity in words” value in the data set on HIV-1 (IIIB strain) is “low nanomolar activities”. The midpoint of cytotoxicity in the data set “MT-4 cytotoxicity assay”, the CC50 at 5 days, lay at 19.6 µM.

The values are drawn from publication PMC6376552 (Antiviral Chemistry & Chemotherapy, 2019).
